Reference: ChEMBL document CHEMBL5042555, “Development of Myostatin Inhibitory d-Peptides to Enhance the Potency, Increasing Skeletal Muscle Mass in Mice” (ACS Med Chem Lett, 2022)
Calls of active or inactive are those of the source. The rule behind the calls is not given here. Non-standard residues stand in square brackets, D forms with d. Residues, ends and D or L forms follow the SMILES beside them. Chg = N[C@H](C(=O)O)C1CCCCC1

Key:
[1] = In vivo inhibition of myostatin in C57BL/6J mouse assessed as increase in weight of tibialis anterior muscles at 0.75 mM, IM administered for 28 days relative to control; format: functional; set-up: scale not given: the % may be the effect or the level left; conditions: time 28 day
How it was run: (§1)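 Wild-type male C57BL/6J mice, 8 weeks old. Single intramuscular injection at day 0: peptide (30 nmol; 0.75 mM in saline, 40 μL) into left tibialis anterior, saline (40 μL) into right TA. TA muscles collected and weighed at day 28, weight normalized to body weight. Increase expressed relative to saline-injected TA (=100%). Mean ± SD, N = 4–5 mice.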

[2] = Inhibition of GDF-11 (unknown origin) expressed in HEK293 cells transfected with Smad2/3 responsive reporter plasmid incubated for 4 hrs by dual luciferase reporter gene based assay; conditions: Homo sapiens, HEK293, 4 h
[3] = Inhibition of activin A (unknown origin) expressed in HEK293 cells transfected with Smad2/3 responsive reporter plasmid incubated for 4 hrs by dual luciferase reporter gene assay; conditions: Homo sapiens, HEK293, 4 h
[4] = target: T1, Growth/differentiation factor 8 (Homo sapiens, UniProt O14793); assay: Inhibition of myostatin (unknown origin) expressed in HEK293 cells transfected with Smad2/3 responsive reporter plasmid incubated for 4 hrs by dual luciferase reporter gene based assay; format: cell-based
T1 sequence (O14793 whole entry): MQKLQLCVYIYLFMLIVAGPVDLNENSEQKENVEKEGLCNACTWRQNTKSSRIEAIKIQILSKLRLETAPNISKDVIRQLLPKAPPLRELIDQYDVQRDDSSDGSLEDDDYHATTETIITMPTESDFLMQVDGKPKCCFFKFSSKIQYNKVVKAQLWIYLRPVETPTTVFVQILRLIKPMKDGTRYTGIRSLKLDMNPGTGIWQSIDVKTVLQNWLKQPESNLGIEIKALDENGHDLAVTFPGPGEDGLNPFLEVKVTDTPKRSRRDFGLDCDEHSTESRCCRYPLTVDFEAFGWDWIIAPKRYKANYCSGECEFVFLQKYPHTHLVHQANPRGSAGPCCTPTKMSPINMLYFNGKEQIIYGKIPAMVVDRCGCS

[5] = target: Transforming growth factor beta-1 proprotein (Homo sapiens, UniProt P01137); assay: Inhibition of TGF beta 1 (unknown origin) expressed in HEK293 cells transfected with Smad2/3 responsive reporter plasmid incubated for 4 hrs by dual luciferase reporter gene assay; format: cell-based
Transforming growth factor beta-1 proprotein, sequence (P01137 279-390 limits assumed): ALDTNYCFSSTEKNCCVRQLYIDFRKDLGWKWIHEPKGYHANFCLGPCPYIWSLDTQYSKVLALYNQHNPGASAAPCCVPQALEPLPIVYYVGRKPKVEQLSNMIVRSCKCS
How it was run: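 HEK293 cells co-transfected with Smad-responsive firefly luciferase reporter (pGL4.48[luc2P/SBE/Hygro]) and Renilla control (pGL4.74[hRluc/TK]). Cells starved 8 h in serum-free DMEM, then exposed 4 h to TGF-β1 at 2.5 ng/mL (0.1 nM) with or without peptide (0.025–18 or 0.074–54 μM). SB431542 at 5 μM as positive control. Triplicate means ± SD. IC50 from sigmoidal curve fitting.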

Mus musculus = assay: In vivo inhibition of myostatin in C57BL/6J mouse assessed as increase in weight of tibialis anterior muscles normalized with body weight at 0.75 mM, IM administered for 28 days; format: functional; conditions: time 28.0 day; how it was run: as §1

IC50 [2] [nM] | IC50 [3] [nM] | IC50 [4] [nM] | IC50 [5] [nM] | SMILES | Activity [1] [%] | Activity (Mus musculus)
630 | 890 | 190 | 1600 | CC[C@@H](C)[C@@H](NC(=O)[C@@H](CCCNC(=N)N)NC(=O)[C@@H](Cc1c[nH]c2ccccc12)NC(=O)[C@H](NC(=O)[C@@H](CCCCN)NC(=O)[C@H](NC(=O)[C@@H](CCCNC(=N)N)NC(=O)[C@H](NC(=O)[C@@H](Cc1c[nH]c2ccccc12)NC(=O)[C@@H](CCCNC(=N)N)NC(=O)[C@@H](CCCCN)NC(=O)[C@H](NC(=O)[C@@H](CCCNC(=N)N)NC(=O)[C@H](N)CC(C)C)C1CCCCC1)[C@H](C)CC)C1CCCCC1)[C@H](C)CC)C(=O)N[C@H](Cc1ccc(O)cc1)C(=O)N[C@H](Cc1c[nH]c2ccccc12)C(N)=O | 133 | Active
1400 | 1400 | 260 | 6700 | CC[C@H](C)[C@H](NC(=O)[C@H](CCC(N)=O)NC(=O)[C@@H](NC(=O)[C@H](CCCCN)NC(=O)[C@@H](NC(=O)[C@@H](Cc1c[nH]c2ccccc12)NC(=O)[C@H](CCCNC(=N)N)NC(=O)[C@@H](NC(=O)[C@H](Cc1ccc(O)cc1)NC(=O)[C@@H](N)Cc1c[nH]c2ccccc12)[C@@H](C)CC)[C@@H](C)CC)C1CCCCC1)C(=O)N[C@@H](Cc1c[nH]c2ccccc12)C(=O)N[C@@H](CO)C(=O)N[C@@H](CCCCN)C(=O)N[C@H](C(=O)N[C@@H](CCCNC(=N)N)C(=O)N[C@@H](CC(C)C)C(N)=O)C1CCCCC1 (H-WYIR[dW]IK[Chg]QIWSK[Chg]RL-NH2) | 109 | Active
